In ChEMBL document CHEMBL2346521, “Synthesis, structure-activity relationship studies, and identification of novel 5,6,7,8-tetrahydroimidazo[1,5-a]pyrazine derivatives as dual orexin receptor antagonists. Part 1” (Bioorg Med Chem Lett, 2013):

Legend:
[1] = target: T1, Orexin receptor type 2 (Homo sapiens, UniProt O43614); test: Antagonist activity at human OX2 receptor expressed in CHO cells assessed as inhibition of orexin A-induced calcium influx by FLIPR assay; assay type: functional, cell-based
T1 sequence (O43614 whole entry): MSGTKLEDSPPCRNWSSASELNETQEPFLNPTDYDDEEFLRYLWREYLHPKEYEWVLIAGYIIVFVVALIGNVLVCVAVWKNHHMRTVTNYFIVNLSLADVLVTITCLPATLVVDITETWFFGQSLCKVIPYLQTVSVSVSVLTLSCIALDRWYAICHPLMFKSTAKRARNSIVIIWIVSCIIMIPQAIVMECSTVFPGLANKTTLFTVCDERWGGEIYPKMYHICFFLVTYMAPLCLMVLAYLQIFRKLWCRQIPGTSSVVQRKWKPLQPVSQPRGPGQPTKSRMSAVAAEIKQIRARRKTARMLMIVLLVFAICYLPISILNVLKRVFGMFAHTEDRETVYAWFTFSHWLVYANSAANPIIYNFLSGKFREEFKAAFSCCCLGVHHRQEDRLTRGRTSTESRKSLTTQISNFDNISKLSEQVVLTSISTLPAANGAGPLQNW
Summary of the method: (§1)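 CHO cells stably expressing human OX1R or OX2R, loaded at 37 °C, 5% CO₂ with the calcium dye fluo-3 AM, then washed. Antagonist added at a range of concentrations before an approximately EC₈₀ orexin A challenge. Ca²⁺ mobilization read by FLIPR. IC₅₀ taken as the concentration giving 50% inhibition of the orexin A-induced calcium response, reported in nM.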

[2] = target: T2, Orexin/Hypocretin receptor type 1 (Homo sapiens, UniProt O43613); test: Antagonist activity at human OX1 receptor expressed in CHO cells assessed as inhibition of orexin A-induced calcium influx by FLIPR assay; assay type: functional, cell-based; summary of the method: as §1
T2 sequence (O43613 whole entry): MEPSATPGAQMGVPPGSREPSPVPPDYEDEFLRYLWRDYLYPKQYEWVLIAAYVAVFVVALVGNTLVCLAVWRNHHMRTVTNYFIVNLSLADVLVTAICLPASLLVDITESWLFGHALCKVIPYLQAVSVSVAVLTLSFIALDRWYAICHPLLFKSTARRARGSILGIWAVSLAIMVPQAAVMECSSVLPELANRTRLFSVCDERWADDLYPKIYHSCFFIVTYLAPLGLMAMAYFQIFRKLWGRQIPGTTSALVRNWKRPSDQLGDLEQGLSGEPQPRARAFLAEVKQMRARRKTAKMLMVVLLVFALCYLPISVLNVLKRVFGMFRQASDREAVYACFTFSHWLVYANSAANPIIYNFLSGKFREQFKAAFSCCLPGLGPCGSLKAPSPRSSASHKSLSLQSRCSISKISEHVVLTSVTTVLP

[3] = Plasma protein binding in human; assay type: ADME, cell-free; conditions: read-out: PPB
[4] = Ratio of drug level in brain to plasma in Wistar rat at 100 mg/kg, po after 3 hrs; assay type: ADME, organism-based; set-up: dose 100 mg/kg, route oral; conditions: read-out: BPR
Summary of the method: (§2)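 Male Wistar rats dosed orally at 100 mg/kg. Brain and plasma sampled 3 h after dosing. Total compound levels given as nM and as ng/g (brain) or ng/ml (plasma). Brain/plasma ratio calculated from these total concentrations.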

[5] = Drug uptake in Wistar rat brain at 100 mg/kg, po after 3 hrs; assay type: ADME, organism-based; set-up: dose 100 mg/kg, route oral; conditions: read-out: Drug uptake; summary of the method: as §2
[6] = Plasma concentration in Wistar rat at 100 mg/kg, po after 3 hrs; assay type: ADME, organism-based; set-up: dose 100 mg/kg, route oral; summary of the method: as §2

SMILES	IC50 [1] [nM]	IC50 [2] [nM]	fraction unbound [3]	Kp at 3 h [4]	concentration at 3 h [5] [nM]	concentration at 3 h [6] [nM]
CCc1nc(C(N)=O)c2n1CCN([C@@H](C(=O)NC)c1ccccc1)C2CCc1ccc(C(F)(F)F)cc1 (mixture of isomers)	194	> 10000	–	–	–	–
C=Cc1nc(CC)n2c1C(CCc1ccc(C(F)(F)F)cc1)N([C@@H](C(=O)NC)c1ccccc1)CC2 (single isomer, unassigned)	23	150	–	–	–	–
CCc1ncc2n1CCN([C@@H](C(=O)NC)c1ccccc1)C2CCc1ccc(C(F)(F)F)cc1 (mixture of isomers)	194	> 10000	–	–	–	–
CCCc1nc(Cl)c2n1CCN([C@@H](C(=O)NC)c1ccccc1)[C@H]2CCc1ccc(C(F)(F)F)cc1	60	459	–	–	–	–
CCc1nc(OC)c2n1CCN([C@@H](C(=O)NC)c1ccccc1)C2CCc1ccc(C(F)(F)F)cc1 (mixture of isomers)	73	134	–	–	–	–
CCc1nc(C)c2n1CCN([C@@H](C(=O)NC)c1ccccc1)C2CCc1ccc(C(F)(F)F)cc1 (mixture of isomers)	24	> 10000	–	–	–	–
CCc1nc(I)c2n1CCN([C@@H](C(=O)NC)c1ccccc1)C2CCc1ccc(C(F)(F)F)cc1 (mixture of isomers)	23	717	–	–	–	–
CCc1nc(Cl)c2n1CCN([C@@H](C(=O)NC)c1ccccc1)[C@@H]2CCc1ccc(C(F)(F)F)cc1	107	283	–	–	–	–
CCc1nc(C2CC2)c2n1CCN([C@@H](C(=O)NC)c1ccccc1)[C@H]2CCc1ccc(C(F)(F)F)cc1	29	4170	–	–	–	–
CNC(=O)[C@@H](c1ccccc1)N1CCn2c(C3CC3)nc(Cl)c2[C@@H]1CCc1ccc(C(F)(F)F)cc1	9	31	0.01	0.06	385	6400
CCc1nc(C(C)C)c2n1CCN([C@@H](C(=O)NC)c1ccccc1)C2CCc1ccc(C(F)(F)F)cc1 (stereo partly specified)	2900	> 10000	–	–	–	–
CCOc1nc(CC)n2c1C(CCc1ccc(C(F)(F)F)cc1)N([C@@H](C(=O)NC)c1ccccc1)CC2 (mixture of isomers)	2750	3980	–	–	–	–
CNC(=O)[C@@H](c1ccccc1)N1CCn2c(CC3CC3)nc(Cl)c2[C@@H]1CCc1ccc(C(F)(F)F)cc1	35	1430	–	–	–	–
CCc1nc(CC)n2c1C(CCc1ccc(C(F)(F)F)cc1)N([C@@H](C(=O)NC)c1ccccc1)CC2 (mixture of isomers)	20	> 10000	–	–	–	–

Results, then the molecule that gave them:

IC50 [1] [nM]	IC50 [2] [nM]	fraction unbound [3]	Kp at 3 h [4]	concentration at 3 h [5] [nM]	concentration at 3 h [6] [nM]	SMILES
25	1650	–	–	–	–	CNC(=O)[C@@H](c1ccccc1)N1CCn2c(COC)nc(Cl)c2[C@@H]1CCc1ccc(C(F)(F)F)cc1 (mixture of isomers)
11	313	–	–	–	–	CNC(=O)[C@@H](c1ccccc1)N1CCn2c(C(C)C)nc(Cl)c2[C@@H]1CCc1ccc(C(F)(F)F)cc1
11	1070	–	–	–	–	CCc1nc(C(F)(F)F)c2n1CCN([C@@H](C(=O)NC)c1ccccc1)[C@H]2CCc1ccc(C(F)(F)F)cc1
9	40	0.01	0.07	303	4210	CCc1nc(Cl)c2n1CCN([C@@H](C(=O)NC)c1ccccc1)[C@H]2CCc1ccc(C(F)(F)F)cc1
14	85	–	–	–	–	CCc1nc(SC)c2n1CCN([C@@H](C(=O)NC)c1ccccc1)[C@H]2CCc1ccc(C(F)(F)F)cc1
111	344	–	–	–	–	CCc1nc(C(=O)N(C)C)c2n1CCN([C@@H](C(=O)NC)c1ccccc1)C2CCc1ccc(C(F)(F)F)cc1 (stereo partly specified)
10	537	–	–	–	–	CCc1nc(C#N)c2n1CCN([C@@H](C(=O)NC)c1ccccc1)C2CCc1ccc(C(F)(F)F)cc1 (mixture of isomers)
38	492	–	–	–	–	CCc1nc(C(=O)NC)c2n1CCN([C@@H](C(=O)NC)c1ccccc1)C2CCc1ccc(C(F)(F)F)cc1 (stereo partly specified)
225	> 10000	–	–	–	–	CCCc1nc(CC)n2c1C(CCc1ccc(C(F)(F)F)cc1)N([C@@H](C(=O)NC)c1ccccc1)CC2 (stereo partly specified)
13	90	–	–	–	–	CNC(=O)[C@@H](c1ccccc1)N1CCn2c(C)nc(Cl)c2[C@@H]1CCc1ccc(C(F)(F)F)cc1
